In ChEMBL document CHEMBL1806381, “Unprecedented C-2 arylation of indole with diazonium salts: Syntheses of 2,3-disubstituted indoles and their antimicrobial activity” (Bioorg Med Chem Lett, 2011):
≈ marks a conversion by molar mass, not a printed value.

Columns and labels:
Staphylococcus aureus [1] = test: Antimicrobial activity against methicillin-susceptible Staphylococcus aureus ATCC 29213 assessed as growth inhibition after 18 hrs by MTT assay; type: functional; conditions: ATCC 29213, 18 h
In short: (§1)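 Bacterial suspensions were adjusted to about 5×10^5 CFU/mL and treated with compounds in 2-fold serial dilutions. They were incubated for 18 h as ATCC recommends. Viability was read by MTT because the compounds are coloured.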

[2] = Antiproliferative activity against human HeLa cells after 72 hrs by MTT assay; type: cell-based
Candida albicans = test: Antimicrobial activity against Candida albicans ATCC 26555 assessed as growth inhibition after 18 hrs by MTT assay; type: functional; conditions: ATCC 26555, 18 h
Acinetobacter baumannii = test: Antimicrobial activity against Acinetobacter baumannii ATCC 15151 assessed as growth inhibition after 18 hrs by MTT assay; type: functional; conditions: ATCC 15151, 18 h; in short: as §1
Pseudomonas aeruginosa = test: Antimicrobial activity against Pseudomonas aeruginosa ATCC 27853 assessed as growth inhibition after 18 hrs by MTT assay; type: functional; conditions: ATCC 27853, 18 h; in short: as §1
Staphylococcus aureus [3] = test: Antimicrobial activity against methicillin-resistant Staphylococcus aureus BAA-44 assessed as growth inhibition after 18 hrs by MTT assay; type: functional; conditions: BAA-44, 18 h
In short: (§2)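 Bacterial suspensions adjusted to ~5×10^5 CFU/mL, treated with compounds in 2-fold serial dilutions, incubated per ATCC recommendations for 18 h. Viability read by MTT method, used because the compounds are coloured.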

Enterococcus faecalis = test: Antimicrobial activity against low-level vancomycin-resistant Enterococcus faecalis ATCC 51299 assessed as growth inhibition after 18 hrs by MTT assay; type: functional; conditions: ATCC 51299, 18 h; in short: as §2

Row | SMILES | MIC (Staphylococcus aureus [1]) | GI50 at 72 h [2] | MIC (Candida albicans) | MIC (Acinetobacter baumannii) | MIC (Pseudomonas aeruginosa) | MIC (Staphylococcus aureus [3]) | MIC (Enterococcus faecalis)
1 | Clc1ccc(-c2cc3ccccc3[nH]2)cc1 | > 100 µM | > 100 µM | > 100 µM | > 100 µM | > 100 µM | > 100 µM | > 100 µM
2 | O=S(=O)(c1ccc(Cl)cc1)c1c(-c2ccc(Cl)cc2)[nH]c2ccccc12 | > 100 µM | 14 µM | > 100 µM | > 100 µM | > 100 µM | > 100 µM | > 100 µM
3 | Clc1ccc(/N=N/c2c[nH]c3ccccc23)cc1 | 12.5 µM (≈ 3.2 µg/mL) | 23 µM | 12.5 µM (≈ 3.2 µg/mL) | > 100 µM | > 100 µM | 12.5 µM (≈ 3.2 µg/mL) | 25 µM (≈ 6.39 µg/mL)
4 | Brc1ccc(/N=N/c2c[nH]c3ccccc23)cc1 | 6.3 µM (≈ 1.89 µg/mL) | 49 µM | 25 µM (≈ 7.5 µg/mL) | > 100 µM | > 100 µM | 6.3 µM (≈ 1.89 µg/mL) | 12.5 µM (≈ 3.75 µg/mL)
5 | Brc1ccc(/N=N/c2c(-c3ccc(Br)cc3)[nH]c3ccccc23)cc1 | 6.3 µM (≈ 2.87 µg/mL) | 9 µM | > 100 µM | > 100 µM | > 100 µM | 12.5 µM (≈ 5.69 µg/mL) | 6.3 µM (≈ 2.87 µg/mL)
6 | COc1ccc(/N=N/c2c(-c3ccc(OC)cc3)[nH]c3ccccc23)cc1 | 3.1 µM (≈ 1.11 µg/mL) | 23 µM | > 100 µM | > 100 µM | > 100 µM | 50 µM (≈ 17.9 µg/mL) | > 100 µM
7 | Clc1ccc(/N=N/c2c(-c3ccc(Br)cc3)[nH]c3ccccc23)cc1 | 6.3 µM (≈ 2.59 µg/mL) | 13 µM | > 100 µM | > 100 µM | > 100 µM | 6.3 µM (≈ 2.59 µg/mL) | 6.3 µM (≈ 2.59 µg/mL)
8 | Clc1ccc(/C=C/c2c[nH]c3ccccc23)cc1 | 25 µM (≈ 6.34 µg/mL) | 64 µM | > 100 µM | > 100 µM | > 100 µM | > 100 µM | > 100 µM
9 | Clc1ccc(/C=C/c2[nH]c3ccccc3c2/C=C/c2ccc(Cl)cc2)cc1 | > 100 µM | 69 µM | > 100 µM | > 100 µM | > 100 µM | > 100 µM | > 100 µM
10 | Clc1ccc(-c2cc3[nH]c4ccccc4c3cc2-c2ccc(Cl)cc2)cc1 | > 100 µM | 16 µM | > 100 µM | > 100 µM | > 100 µM | > 100 µM | > 100 µM
11 | Clc1ccc(Sc2c(-c3ccc(Cl)cc3)[nH]c3ccccc23)cc1 | 1.6 µM (≈ 0.592 µg/mL) | 6 µM | > 100 µM | > 100 µM | > 100 µM | 3.1 µM (≈ 1.15 µg/mL) | 3.1 µM (≈ 1.15 µg/mL)
12 | Clc1ccc(Sc2c(-c3ccc(Br)cc3)[nH]c3ccccc23)cc1 | 1.6 µM (≈ 0.664 µg/mL) | 12 µM | > 100 µM | > 100 µM | > 100 µM | 3.1 µM (≈ 1.29 µg/mL) | 3.1 µM (≈ 1.29 µg/mL)
13 | Clc1ccc(Sc2c(-c3ccc(Cl)cc3)[nH]c3ccc(Cl)cc23)cc1 | 1.6 µM (≈ 0.648 µg/mL) | 8 µM | > 100 µM | > 100 µM | > 100 µM | 1.3 µM (≈ 0.526 µg/mL) | 6.3 µM (≈ 2.55 µg/mL)
14 | Clc1ccc(Oc2c(-c3ccc(Cl)cc3)[nH]c3ccccc23)cc1 | 1.6 µM (≈ 0.567 µg/mL) | 9 µM | > 100 µM | > 100 µM | > 100 µM | 3.1 µM (≈ 1.1 µg/mL) | 12.5 µM (≈ 4.43 µg/mL)
15 | Clc1ccc(Oc2c(-c3ccc(Cl)cc3)[nH]c3ccc(Cl)cc23)cc1 | 1.6 µM (≈ 0.622 µg/mL) | 8 µM | > 100 µM | > 100 µM | > 100 µM | 0.6 µM (≈ 0.233 µg/mL) | 12.5 µM (≈ 4.86 µg/mL)
16 | Clc1ccc(Oc2c(-c3ccc(Cl)cc3)[nH]c3ccc(Br)cc23)cc1 | 3.1 µM (≈ 1.34 µg/mL) | 3 µM | > 100 µM | > 100 µM | > 100 µM | 3.1 µM (≈ 1.34 µg/mL) | 12.5 µM (≈ 5.41 µg/mL)
17 | Fc1ccc2[nH]c(-c3ccc(Cl)cc3)c(Oc3ccc(Cl)cc3)c2c1 | 1.6 µM (≈ 0.596 µg/mL) | 13 µM | > 100 µM | > 100 µM | > 100 µM | 1.6 µM (≈ 0.596 µg/mL) | 6.3 µM (≈ 2.35 µg/mL)
18 | COc1ccc2[nH]c(-c3ccc(Cl)cc3)c(Oc3ccc(Cl)cc3)c2c1 | 12.5 µM (≈ 4.8 µg/mL) | 24 µM | > 100 µM | > 100 µM | > 100 µM | 6.3 µM (≈ 2.42 µg/mL) | 25 µM (≈ 9.61 µg/mL)
19 | Fc1cccc2c(Oc3ccc(Cl)cc3)c(-c3ccc(Cl)cc3)[nH]c12 | 1.6 µM (≈ 0.596 µg/mL) | 13 µM | > 100 µM | > 100 µM | > 100 µM | 1.3 µM (≈ 0.484 µg/mL) | 3.1 µM (≈ 1.15 µg/mL)
20 | O=C(c1ccc(Cl)cc1)c1c(-c2ccc(Cl)cc2)[nH]c2ccccc12 | > 100 µM | 19 µM | > 100 µM | > 100 µM | > 100 µM | > 100 µM | > 100 µM
21 | CC1(C)S[C@@H]2[C@H](NC(=O)Cc3ccccc3)C(=O)N2[C@H]1C(=O)O [PENICILLIN G] | 23.9 µM (≈ 7.99 µg/mL) |  |  |  |  | > 100 µM | 11.9 µM (≈ 3.98 µg/mL)
22 | CN[C@H](CC(C)C)C(=O)N[C@H]1C(=O)N[C@@H](CC(N)=O)C(=O)N[C@H]2C(=O)N[C@H]3C(=O)N[C@H](C(=O)N[C@H](C(=O)O)c4cc(O)cc(O)c4-c4cc3ccc4O)[C@H](O)c3ccc(c(Cl)c3)Oc3cc2cc(c3O[C@@H]2O[C@H](CO)[C@@H](O)[C@H](O)[C@H]2O[C@H]2C[C@](C)(N)[C@H](O)[C@H](C)O2)Oc2ccc(cc2Cl)[C@H]1O [VANCOMYCIN] | 2.8 µM (≈ 4.06 µg/mL) |  |  |  |  | 2.8 µM (≈ 4.06 µg/mL) | 86.3 µM (≈ 125 µg/mL)
